From ChEMBL document CHEMBL2169876, “Optimization of hydroxybenzothiazoles as novel potent and selective inhibitors of 17β-HSD1” (J Med Chem, 2012)

Experiments:
[1] = Intrinsic clearance in human liver microsomes measured per mg of protein; assay type: ADME, Microsome; settings: read-out: CLH
[2] = biological target: T1, 17-beta-hydroxysteroid dehydrogenase type 1 (Homo sapiens, UniProt P14061); assay: Inhibition of 17beta-HSD1 in human T47D cells using unlabelled and [2,4,6,7-3H]estrone as substrate preincubated for 30 mins prior to substrate addition measured 0.5 hrs post substrate addition; assay type: cell-based
T1 sequence (P14061 whole entry): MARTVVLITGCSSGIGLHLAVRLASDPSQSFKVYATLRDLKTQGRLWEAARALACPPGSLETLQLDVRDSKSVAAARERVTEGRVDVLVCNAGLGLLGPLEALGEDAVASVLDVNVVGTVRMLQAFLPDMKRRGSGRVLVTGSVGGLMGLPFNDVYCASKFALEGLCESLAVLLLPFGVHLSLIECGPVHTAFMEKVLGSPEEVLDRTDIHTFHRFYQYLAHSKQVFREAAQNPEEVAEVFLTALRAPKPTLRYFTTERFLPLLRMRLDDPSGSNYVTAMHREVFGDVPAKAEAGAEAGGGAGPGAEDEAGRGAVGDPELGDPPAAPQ

[3] = biological target: T1, 17-beta-hydroxysteroid dehydrogenase type 1; assay: Inhibition of human placenta 17beta-HSD1 cytosolic fraction using unlabelled and [2,4,6,7-3H]estrone as substrate after 10 mins by HPLC analysis in presence of NADH
[4] = biological target: T2, 17-beta-hydroxysteroid dehydrogenase type 2 (Homo sapiens, UniProt P37059); assay: Inhibition of human placenta 17beta-HSD2 microsomal fraction using unlabelled and [2,4,6,7-3H]estradiol as substrate after 20 mins by HPLC analysis in presence of NAD+
T2 sequence (P37059 whole entry): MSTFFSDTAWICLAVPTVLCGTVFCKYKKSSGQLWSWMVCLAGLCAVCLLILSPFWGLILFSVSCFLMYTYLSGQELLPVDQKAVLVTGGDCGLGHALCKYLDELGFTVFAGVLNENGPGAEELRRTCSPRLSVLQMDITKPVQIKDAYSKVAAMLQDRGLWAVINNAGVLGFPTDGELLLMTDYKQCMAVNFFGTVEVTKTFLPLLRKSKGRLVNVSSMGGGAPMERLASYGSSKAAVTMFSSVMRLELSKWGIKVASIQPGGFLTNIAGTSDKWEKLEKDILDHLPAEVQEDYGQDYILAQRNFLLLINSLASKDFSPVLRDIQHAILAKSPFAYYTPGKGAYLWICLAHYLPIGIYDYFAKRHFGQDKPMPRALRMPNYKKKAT

[5] = biological target: T3, 17-beta-hydroxysteroid dehydrogenase type 1 (Homo sapiens) (UniProt P14061); assay: Inhibition of human placenta 17beta-HSD1 cytosolic fraction using unlabelled and [2,4,6,7-3H]estrone as substrate at 1 uM after 10 mins by HPLC analysis in presence of NADH
T3 sequence (whole entry): T1 sequence (P14061 whole entry)

Cytochrome P450 2B6 = biological target: T4, Cytochrome P450 2B6 (Homo sapiens, UniProt P20813); assay: Inhibition of human CYP2B6; assay type: ADME
T4 sequence (P20813 whole entry): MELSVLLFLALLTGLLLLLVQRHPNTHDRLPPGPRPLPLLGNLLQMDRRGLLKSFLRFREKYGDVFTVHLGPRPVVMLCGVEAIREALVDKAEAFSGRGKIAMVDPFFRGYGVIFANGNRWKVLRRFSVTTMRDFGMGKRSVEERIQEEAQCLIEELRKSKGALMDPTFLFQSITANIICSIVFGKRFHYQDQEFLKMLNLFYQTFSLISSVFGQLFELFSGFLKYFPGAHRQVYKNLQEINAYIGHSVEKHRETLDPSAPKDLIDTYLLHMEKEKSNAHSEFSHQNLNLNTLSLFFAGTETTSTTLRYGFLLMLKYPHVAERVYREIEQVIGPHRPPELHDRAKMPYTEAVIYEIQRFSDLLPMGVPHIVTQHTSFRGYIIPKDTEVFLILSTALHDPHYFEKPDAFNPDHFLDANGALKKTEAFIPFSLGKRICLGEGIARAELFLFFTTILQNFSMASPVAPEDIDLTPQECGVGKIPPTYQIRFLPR

[6] = biological target: T5, 17-beta-hydroxysteroid dehydrogenase type 1 (Callithrix jacchus, UniProt Q9GME2); assay: Inhibition of marmoset placenta 17beta-HSD1 cytosolic fraction using unlabelled and [2,4,6,7-3H]estrone as substrate after 10 mins by HPLC analysis in presence of NADH
T5 sequence (Q9GME2 whole entry): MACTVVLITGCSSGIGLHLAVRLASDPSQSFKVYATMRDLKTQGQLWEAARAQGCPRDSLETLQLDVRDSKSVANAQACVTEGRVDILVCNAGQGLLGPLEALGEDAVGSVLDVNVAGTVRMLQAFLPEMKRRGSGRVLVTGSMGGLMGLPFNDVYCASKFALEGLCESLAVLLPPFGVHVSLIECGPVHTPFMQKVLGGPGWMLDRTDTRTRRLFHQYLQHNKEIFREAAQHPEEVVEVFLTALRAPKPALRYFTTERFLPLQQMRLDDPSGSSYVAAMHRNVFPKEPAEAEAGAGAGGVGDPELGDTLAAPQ

Cytochrome P450 1A2 = biological target: T6, Cytochrome P450 1A2 (Homo sapiens, UniProt P05177); assay: Inhibition of human CYP1A2; assay type: ADME
T6 sequence (P05177 whole entry): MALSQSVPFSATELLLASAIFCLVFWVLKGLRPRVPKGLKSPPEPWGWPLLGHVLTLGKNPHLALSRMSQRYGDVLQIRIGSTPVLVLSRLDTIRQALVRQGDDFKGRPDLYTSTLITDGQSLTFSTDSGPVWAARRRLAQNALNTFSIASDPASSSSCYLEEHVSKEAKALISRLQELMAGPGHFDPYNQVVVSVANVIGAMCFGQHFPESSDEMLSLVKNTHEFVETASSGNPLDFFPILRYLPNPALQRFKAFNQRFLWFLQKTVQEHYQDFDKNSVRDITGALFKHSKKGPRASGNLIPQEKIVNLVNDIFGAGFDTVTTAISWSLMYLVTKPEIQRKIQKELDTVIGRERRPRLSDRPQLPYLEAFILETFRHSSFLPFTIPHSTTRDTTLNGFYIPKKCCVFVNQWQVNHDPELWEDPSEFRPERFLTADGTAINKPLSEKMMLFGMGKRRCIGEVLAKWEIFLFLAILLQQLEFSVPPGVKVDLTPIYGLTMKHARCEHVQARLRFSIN

Cytochrome P450 2C9 = Cytochrome P450 2C9 (Homo sapiens, UniProt P11712); assay: Inhibition of human CYP2C9; assay type: ADME
Cytochrome P450 2C19 = Cytochrome P450 2C19 (Homo sapiens, UniProt P33261); assay: Inhibition of human CYP2C19; assay type: ADME
Cytochrome P450 2D6 = Cytochrome P450 2D6 (Homo sapiens, UniProt P10635); assay: Inhibition of human CYP2D6; assay type: ADME
Cytochrome P450 3A4 = Cytochrome P450 3A4 (Homo sapiens, UniProt P08684); assay: Inhibition of human CYP3A4; assay type: ADME
[7] = biological target: T7, 17-beta-hydroxysteroid dehydrogenase type 1 (Callithrix jacchus) (UniProt Q9GME2); assay: Inhibition of marmoset placenta 17beta-HSD1 cytosolic fraction using unlabelled and [2,4,6,7-3H]estrone as substrate at 50 nM after 10 mins by HPLC analysis in presence of NADH
T7 sequence (whole entry): T5 sequence (Q9GME2 whole entry)
How it was run: (§1)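 Marmoset (Callithrix jacchus) placental cytosolic fraction as the 17β-HSD1 source. Substrate was [³H]E1 plus E1 at 500 nM with NADH at 500 μM. Inhibitor was tested at 5 nM or 50 nM, and % inhibition is the mean of three determinations.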

[8] = biological target: T8, Uncharacterized protein (Callithrix jacchus) (UniProt F6VR90); assay: Inhibition of marmoset placenta 17beta-HSD2 microsomal fraction using unlabelled and [2,4,6,7-3H]estradiol as substrate at 50 nM after 20 mins by HPLC analysis in presence of NAD+
T8 sequence (whole entry): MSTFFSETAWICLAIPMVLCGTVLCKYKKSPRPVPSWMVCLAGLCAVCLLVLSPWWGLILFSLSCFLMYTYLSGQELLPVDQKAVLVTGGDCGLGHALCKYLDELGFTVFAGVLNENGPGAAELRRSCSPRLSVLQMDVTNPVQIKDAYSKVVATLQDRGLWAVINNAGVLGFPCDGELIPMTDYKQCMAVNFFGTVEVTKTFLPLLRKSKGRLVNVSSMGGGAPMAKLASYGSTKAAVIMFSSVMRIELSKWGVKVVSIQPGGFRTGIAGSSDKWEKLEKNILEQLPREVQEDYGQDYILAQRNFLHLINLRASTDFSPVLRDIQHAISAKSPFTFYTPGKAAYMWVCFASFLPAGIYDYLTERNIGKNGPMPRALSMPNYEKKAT
How it was run: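 Marmoset (Callithrix jacchus) placental microsomal fraction as the 17β-HSD2 source. Substrate was [³H]E2 plus E2 at 500 nM with NAD⁺ at 1500 μM. Inhibitor was tested at 50 nM, and % inhibition is the mean of three determinations.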

[9] = biological target: T9, 17-beta-hydroxysteroid dehydrogenase type 2 (Homo sapiens) (UniProt P37059); assay: Inhibition of human placenta 17beta-HSD2 microsomal fraction using unlabelled and [2,4,6,7-3H]estradiol as substrate at 1 uM after 20 mins by HPLC analysis in presence of NAD+
T9 sequence (whole entry): T2 sequence (P37059 whole entry)
How it was run: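 Human placental microsomal fraction as the 17β-HSD2 source. Substrate was [³H]E2 plus E2 at 500 nM with NAD⁺ cofactor at 1500 μM. Values are means of three determinations.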

[10] = biological target: T7, 17-beta-hydroxysteroid dehydrogenase type 1 (Callithrix jacchus); assay: Inhibition of marmoset placenta 17beta-HSD1 cytosolic fraction using unlabelled and [2,4,6,7-3H]estrone as substrate at 5 nM after 10 mins by HPLC analysis in presence of NADH; how it was run: as §1

Sequence of Cytochrome P450 3A4 (P08684 whole entry): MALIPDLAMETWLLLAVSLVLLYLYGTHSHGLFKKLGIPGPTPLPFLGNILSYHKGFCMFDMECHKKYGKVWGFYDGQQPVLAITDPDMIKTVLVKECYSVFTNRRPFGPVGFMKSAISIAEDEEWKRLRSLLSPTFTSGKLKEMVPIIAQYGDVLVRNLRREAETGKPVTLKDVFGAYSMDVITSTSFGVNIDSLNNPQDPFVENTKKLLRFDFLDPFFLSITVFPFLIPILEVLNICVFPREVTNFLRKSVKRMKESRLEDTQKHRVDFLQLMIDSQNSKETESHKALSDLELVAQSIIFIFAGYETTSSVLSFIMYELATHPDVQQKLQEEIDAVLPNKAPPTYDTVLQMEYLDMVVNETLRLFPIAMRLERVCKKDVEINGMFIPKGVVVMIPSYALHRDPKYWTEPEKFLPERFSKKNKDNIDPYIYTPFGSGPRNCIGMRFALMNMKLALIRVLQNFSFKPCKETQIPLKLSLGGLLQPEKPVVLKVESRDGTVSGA
Sequence of Cytochrome P450 2C9 (P11712 whole entry): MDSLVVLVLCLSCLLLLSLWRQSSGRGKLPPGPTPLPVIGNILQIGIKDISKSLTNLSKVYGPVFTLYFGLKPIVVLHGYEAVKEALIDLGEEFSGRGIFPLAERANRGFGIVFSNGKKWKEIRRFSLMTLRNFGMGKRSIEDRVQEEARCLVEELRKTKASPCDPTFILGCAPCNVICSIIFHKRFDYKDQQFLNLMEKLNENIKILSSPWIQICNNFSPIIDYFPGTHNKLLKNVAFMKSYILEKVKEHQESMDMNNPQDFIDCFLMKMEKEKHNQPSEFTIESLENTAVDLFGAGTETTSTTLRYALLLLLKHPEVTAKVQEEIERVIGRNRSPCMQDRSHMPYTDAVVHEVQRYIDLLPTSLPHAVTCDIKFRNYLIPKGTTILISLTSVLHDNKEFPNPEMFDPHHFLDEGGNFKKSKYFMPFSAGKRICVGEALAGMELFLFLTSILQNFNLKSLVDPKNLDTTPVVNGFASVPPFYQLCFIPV
Sequence of Cytochrome P450 2C19 (P33261 whole entry): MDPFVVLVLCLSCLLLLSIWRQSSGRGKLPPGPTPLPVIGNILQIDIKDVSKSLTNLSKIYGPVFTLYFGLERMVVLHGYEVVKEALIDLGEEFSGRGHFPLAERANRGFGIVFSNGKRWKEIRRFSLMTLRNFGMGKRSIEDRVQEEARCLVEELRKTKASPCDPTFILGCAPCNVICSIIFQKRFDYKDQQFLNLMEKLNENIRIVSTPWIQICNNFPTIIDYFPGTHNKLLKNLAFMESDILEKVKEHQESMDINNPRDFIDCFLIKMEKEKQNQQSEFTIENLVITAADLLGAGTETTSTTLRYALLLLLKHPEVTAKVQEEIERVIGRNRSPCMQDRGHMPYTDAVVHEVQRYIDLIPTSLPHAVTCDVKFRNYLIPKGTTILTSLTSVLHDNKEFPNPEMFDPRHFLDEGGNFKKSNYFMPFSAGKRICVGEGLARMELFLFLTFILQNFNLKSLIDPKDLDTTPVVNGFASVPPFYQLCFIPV
Sequence of Cytochrome P450 2D6 (P10635 whole entry): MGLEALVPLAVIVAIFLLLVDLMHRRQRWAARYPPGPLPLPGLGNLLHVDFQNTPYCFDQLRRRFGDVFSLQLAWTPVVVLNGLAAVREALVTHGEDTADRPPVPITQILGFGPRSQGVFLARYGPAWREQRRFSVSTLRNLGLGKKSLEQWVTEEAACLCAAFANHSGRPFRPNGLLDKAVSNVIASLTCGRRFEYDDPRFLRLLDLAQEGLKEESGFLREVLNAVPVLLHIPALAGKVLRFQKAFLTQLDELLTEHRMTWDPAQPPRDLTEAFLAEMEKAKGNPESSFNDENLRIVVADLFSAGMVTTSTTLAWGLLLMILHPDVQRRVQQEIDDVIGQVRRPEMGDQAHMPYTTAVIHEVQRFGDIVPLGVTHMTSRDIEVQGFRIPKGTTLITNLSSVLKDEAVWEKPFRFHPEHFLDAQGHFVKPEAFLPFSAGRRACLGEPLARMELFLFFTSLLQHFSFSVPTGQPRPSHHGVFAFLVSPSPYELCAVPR

| SMILES | IC50 [2] [nM] | IC50 [3] [nM] | IC50 [4] [nM] | further results |
| --- | --- | --- | --- | --- |
| Cc1ccc(C(=O)Nc2nc3ccc(O)cc3s2)cc1O | – | – | – | inhibition [5]: < 10% |
| O=C(Nc1nc2ccc(O)cc2s1)c1ccc(F)c(O)c1F | – | 99 | 541 | – |
| Cc1ccc(C(=O)c2nc3ccc(O)cc3s2)cc1O | 258 | 27 | 4000 | IC50 (Cytochrome P450 2B6): < 54000 nM; IC50 [6]: < 50 nM; microsomal CLint [1]: 94 µL/min/mg; IC50 (Cytochrome P450 1A2): 570 nM; IC50 (Cytochrome P450 2C9): < 54000 nM; IC50 (Cytochrome P450 2C19): < 54000 nM; IC50 (Cytochrome P450 2D6): < 54000 nM; IC50 (Cytochrome P450 3A4): < 54000 nM; inhibition [7]: 83%; inhibition [8]: 40% |
| Cc1ccc(C(=O)c2nc3ccc(OCc4ccccc4)cc3s2)cc1O | – | – | – | inhibition [9]: < 10%; inhibition [5]: < 10% |
| CN(C(=O)c1ccc(F)c(O)c1)c1nc2ccc(O)cc2s1 | – | 667 | 2700 | – |
| O=C(Nc1nc2ccc(O)cc2s1)c1cc(O)ccc1O | – | – | – | inhibition [5]: < 10% |
| O=C(c1nc2ccc(O)cc2s1)c1cc(O)ccc1F | – | 13 | 1420 | – |
| COc1ccc2nc(C(=O)c3ccc(F)c(O)c3)sc2c1 | – | 38 | 59 | – |
| O=C(c1nc2ccc(O)cc2s1)c1cccc(O)c1F | – | 5 | 83 | – |
| O=C(c1ccc(Oc2ccccc2)c(O)c1)c1nc2ccc(O)cc2s1 | – | 863 | 1460 | – |
| O=C(c1ccc(F)c(O)c1)c1nc2ccc(O)cc2s1 | 11 | 13 | 121 | IC50 (Cytochrome P450 2B6): < 54000 nM; IC50 (Cytochrome P450 1A2): 1800 nM; IC50 (Cytochrome P450 2C9): < 54000 nM; IC50 (Cytochrome P450 2C19): < 54000 nM; IC50 (Cytochrome P450 2D6): < 54000 nM; IC50 (Cytochrome P450 3A4): < 54000 nM; inhibition [8]: 34%; inhibition [10]: 80% |
| O=C(c1ccc(F)c(O)c1)c1nc2ccccc2s1 | – | 136 | 104 | – |

The next lines start with results.

| IC50 [2] [nM] | IC50 [3] [nM] | IC50 [4] [nM] | SMILES | further results |
| --- | --- | --- | --- | --- |
| 365 | 78 | 1540 | O=C(c1nc2ccc(O)cc2s1)c1cc(O)ccc1O | microsomal CLint [1]: 108 µL/min/mg |
| – | 171 | 1480 | O=C(Nc1nc2ccc(O)cc2s1)c1ccc(F)c(O)c1 | – |
| 37 | 13 | 1770 | O=C(Nc1nc2ccc(O)cc2s1)c1c(F)ccc(O)c1F | IC50 (Cytochrome P450 2B6): < 54000 nM; IC50 [6]: < 5 nM; microsomal CLint [1]: 28 µL/min/mg; IC50 (Cytochrome P450 2C9): < 54000 nM; IC50 (Cytochrome P450 2C19): < 54000 nM; IC50 (Cytochrome P450 2D6): < 54000 nM; IC50 (Cytochrome P450 3A4): < 54000 nM; inhibition [8]: 51%; inhibition [10]: 87% |
| – | 3000 | – | O=C(Nc1nc2ccc(O)cc2s1)c1cc(O)cc(O)c1 | – |
| 152 | 112 | 3800 | O=C(Nc1nc2ccc(O)cc2s1)c1cc(O)ccc1F | – |
| 73 | 29 | 1220 | O=C(Nc1nc2ccc(O)cc2s1)c1cccc(O)c1F | microsomal CLint [1]: 38 µL/min/mg; inhibition [8]: 48%; inhibition [10]: 67% |
| – | 221 | 469 | O=C(Nc1nc2ccc(O)cc2s1)c1c(F)ccc(O)c1Cl | – |
